Assays:
Serine protease 1 = target: T1, Serine protease 1 (Bos taurus, UniProt P00760); test: Inhibitory activity against bovine pancreatic trypsin
T1 sequence (P00760 whole entry): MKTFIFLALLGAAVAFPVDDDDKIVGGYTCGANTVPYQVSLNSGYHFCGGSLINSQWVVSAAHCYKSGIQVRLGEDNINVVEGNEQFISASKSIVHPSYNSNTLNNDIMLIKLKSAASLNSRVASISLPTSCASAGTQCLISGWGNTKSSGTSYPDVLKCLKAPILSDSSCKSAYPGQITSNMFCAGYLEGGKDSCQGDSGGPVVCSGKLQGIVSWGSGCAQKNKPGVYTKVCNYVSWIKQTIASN
Outline: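 Bovine trypsin at 1 nM final, with buffer 0.05 M Tris, 0.15 M NaCl, 0.1% PEG-8000, 0.02 M CaCl2, pH 7.5, room temperature. 30 min compound preincubation, then S-2765 at 250 μM final. 405 nm read continuously for 5 min. IC50 from initial rates; apparent Ki by Cheng-Prusoff, assuming competitive kinetics.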

Coagulation factor X = Coagulation factor X (Homo sapiens, UniProt P00742); test: Compound was evaluated for the inhibition of human Coagulation factor Xa
Coagulation factor X, sequence (P00742 41-179 limits assumed): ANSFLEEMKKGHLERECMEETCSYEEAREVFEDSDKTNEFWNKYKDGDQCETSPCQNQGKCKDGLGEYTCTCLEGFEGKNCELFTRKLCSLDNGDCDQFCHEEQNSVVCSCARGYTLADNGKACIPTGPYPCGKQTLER
Coagulation factor X, sequence (P00742 235-488 limits assumed): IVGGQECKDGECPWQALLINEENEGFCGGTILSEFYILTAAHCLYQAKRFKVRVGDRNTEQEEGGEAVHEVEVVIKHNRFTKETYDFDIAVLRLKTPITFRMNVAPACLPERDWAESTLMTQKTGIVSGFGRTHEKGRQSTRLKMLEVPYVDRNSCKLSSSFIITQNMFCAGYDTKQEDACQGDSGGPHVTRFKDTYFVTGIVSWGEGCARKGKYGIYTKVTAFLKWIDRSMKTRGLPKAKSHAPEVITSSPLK

Prothrombin [1] = target: T2, Prothrombin (Homo sapiens, UniProt P00734); test: Inhibition of human thrombin
Outline: (§1)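 Preincubated with compound 30 min, then Pefachrome TH at 50 μM final. p-Nitroanilide release followed at 405 nm for 5 min. IC50 from initial velocities; apparent Ki via Cheng-Prusoff, assuming competitive inhibition.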

[2] = target: Tissue-type plasminogen activator (Homo sapiens, UniProt P00750); test: Compound was evaluated for the inhibition of Tissue type plasminogen activator (tissue plasminogen activator)
Tissue-type plasminogen activator, sequence (P00750 whole entry): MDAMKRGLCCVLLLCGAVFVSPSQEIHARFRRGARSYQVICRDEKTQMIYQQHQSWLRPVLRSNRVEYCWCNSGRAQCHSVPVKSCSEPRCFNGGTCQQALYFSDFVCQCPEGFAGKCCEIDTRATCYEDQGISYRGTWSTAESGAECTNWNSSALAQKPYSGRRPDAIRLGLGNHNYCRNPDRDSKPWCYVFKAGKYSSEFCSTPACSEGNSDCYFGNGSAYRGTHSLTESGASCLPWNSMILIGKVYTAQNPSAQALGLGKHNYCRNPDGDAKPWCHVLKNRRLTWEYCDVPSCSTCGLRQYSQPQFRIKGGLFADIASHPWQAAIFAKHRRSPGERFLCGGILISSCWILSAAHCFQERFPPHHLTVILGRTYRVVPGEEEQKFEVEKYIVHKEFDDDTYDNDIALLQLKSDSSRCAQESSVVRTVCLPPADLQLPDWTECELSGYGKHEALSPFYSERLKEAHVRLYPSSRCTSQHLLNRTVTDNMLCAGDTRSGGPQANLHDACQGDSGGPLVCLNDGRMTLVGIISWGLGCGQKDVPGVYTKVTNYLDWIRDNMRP
Outline: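 tPA, final enzyme 1 nM, in 0.05 M Tris, 0.15 M NaCl, 0.1% (w/v) BSA, pH 7.5. Preincubated 30 min with compound at room temperature, then Pefachrome-tPA at 500 μM final added. Release of p-nitroanilide monitored at 405 nm for 5 min. IC50 taken from initial rates; apparent Ki via Cheng-Prusoff, assuming competitive inhibition.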

[3] = target: T3, Vitamin K-dependent protein C (Homo sapiens, UniProt P04070); test: Compound was evaluated for the inhibition of activated protein C (aPC)
T3 sequence (P04070 43-197 limits assumed): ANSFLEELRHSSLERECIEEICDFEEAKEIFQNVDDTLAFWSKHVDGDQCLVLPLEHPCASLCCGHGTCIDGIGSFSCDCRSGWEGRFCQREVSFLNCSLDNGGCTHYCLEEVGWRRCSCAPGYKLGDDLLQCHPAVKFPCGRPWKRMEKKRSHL
T3 sequence (P04070 212-461 limits assumed): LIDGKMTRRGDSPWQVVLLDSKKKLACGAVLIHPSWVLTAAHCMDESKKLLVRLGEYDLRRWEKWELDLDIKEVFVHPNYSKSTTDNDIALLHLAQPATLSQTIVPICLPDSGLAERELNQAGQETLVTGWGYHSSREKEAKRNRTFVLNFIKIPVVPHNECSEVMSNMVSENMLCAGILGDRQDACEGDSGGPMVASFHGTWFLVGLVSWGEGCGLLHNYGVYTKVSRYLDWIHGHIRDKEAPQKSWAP
Outline: (§2)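 Human aPC, final enzyme 1 nM, in 0.05 M Tris, 0.15 M NaCl, 0.1% PEG-8000, 0.02 M CaCl2, pH 7.5. Compound preincubated with enzyme 30 min at room temperature. S-2366 at 500 μM final started the reaction. p-Nitroanilide release read continuously at 405 nm for 5 min, under 10% substrate consumed. IC50 from initial velocities; apparent Ki by Cheng-Prusoff, competitive mechanism assumed.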

Plasminogen = Plasminogen (Homo sapiens, UniProt P00747); test: Compound was evaluated for the inhibition of plasmin
Plasminogen, sequence (P00747 97-580 limits assumed): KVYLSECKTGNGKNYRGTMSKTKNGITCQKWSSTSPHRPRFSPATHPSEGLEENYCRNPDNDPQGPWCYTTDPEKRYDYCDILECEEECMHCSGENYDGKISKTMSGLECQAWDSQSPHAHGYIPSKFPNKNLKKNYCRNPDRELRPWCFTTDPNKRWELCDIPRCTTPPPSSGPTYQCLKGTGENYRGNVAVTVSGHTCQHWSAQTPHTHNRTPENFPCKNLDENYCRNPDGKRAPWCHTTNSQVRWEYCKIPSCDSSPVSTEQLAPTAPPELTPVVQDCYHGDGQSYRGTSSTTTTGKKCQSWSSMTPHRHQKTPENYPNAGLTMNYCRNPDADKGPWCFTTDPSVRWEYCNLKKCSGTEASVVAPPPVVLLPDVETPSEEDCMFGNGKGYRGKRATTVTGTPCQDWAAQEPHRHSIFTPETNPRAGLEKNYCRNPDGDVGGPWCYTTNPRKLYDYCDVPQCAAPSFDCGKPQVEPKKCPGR
Plasminogen, sequence (P00747 581-810 limits assumed): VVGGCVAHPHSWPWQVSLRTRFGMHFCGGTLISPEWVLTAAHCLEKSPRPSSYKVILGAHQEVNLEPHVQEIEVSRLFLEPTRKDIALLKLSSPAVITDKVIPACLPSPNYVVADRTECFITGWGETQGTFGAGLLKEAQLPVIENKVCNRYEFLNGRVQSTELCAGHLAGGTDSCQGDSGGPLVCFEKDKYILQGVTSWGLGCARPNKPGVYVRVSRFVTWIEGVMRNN
Outline: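 Compound preincubated 30 min, then S-2366 at 300 μM final. Continuous 405 nm read over 5 min. Initial velocities gave IC50; apparent Ki from Cheng-Prusoff, assuming competitive mechanism.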

Prothrombin [4] = target: T2, Prothrombin; test: Compound was evaluated for the inhibition of thrombin.; outline: as §1
[5] = target: T3, Vitamin K-dependent protein C; test: Compound was evaluated for the inhibition of Activated protein C (aPC); outline: as §2

| Ki (Serine protease 1) [nM] | Ki (Coagulation factor X) [nM] | Ki (Prothrombin [1]) [nM] | Ki [2] [nM] | Ki [3] [nM] | Ki (Plasminogen) [nM] | Ki (Prothrombin [4]) [nM] | Ki [5] [nM] | Compound |
| --- | --- | --- | --- | --- | --- | --- | --- | --- |
| 1940 | 34 | 970 |  |  |  |  |  | COc1ccc2ccc(S(=O)(=O)N(Cc3cccs3)[C@H]3CCN(Cc4cccc(C(=N)N)c4)C3=O)cc2c1 |
| 80 | 340 | 630 |  |  |  |  |  | N=C(N)c1cccc(CNC(=O)CNS(=O)(=O)c2ccc3ccccc3c2)c1 |
| 1940 | 31 | 1160 |  |  |  |  |  | COc1ccc2ccc(S(=O)(=O)N(Cc3ccccn3)[C@H]3CCN(Cc4cccc(C(=N)N)c4)C3=O)cc2c1 |
| > 2900 | 500 | > 4000 |  |  |  |  |  | N=C(N)c1cccc(CN2CC[C@H](NS(=O)(=O)c3ccc4ccc(O)cc4c3)C2=O)c1 |
| 500 | 11 | 1300 |  |  |  |  |  | COc1ccc2ccc(S(=O)(=O)N[C@H]3CCN(Cc4csc(C(=N)N)c4)C3=O)cc2c1 |
| 1600 | 370 | 1600 |  |  |  |  |  | CCc1ccc2ccc(S(=O)(=O)N[C@H]3CCN(Cc4cccc(C(=N)N)c4)C3=O)cc2c1 |
| > 2900 | 1300 | > 4000 |  |  |  |  |  | N=C(N)c1cccc(CN2CCC[C@H](NS(=O)(=O)c3ccc4ccccc4c3)C2=O)c1 |
| 2900 | 900 | > 4000 |  |  |  |  |  | N=C(N)c1cccc(Cn2cc(CCc3ccc4ccccc4c3)c3ccccc32)c1 |
| > 2900 | 380 | > 4000 |  |  |  |  |  | N=C(N)c1cccc(CN2CC[C@H](NS(=O)(=O)c3ccc(Oc4ccccc4)cc3)C2=O)c1 |
| 1080 | 19 | 360 |  |  |  |  |  | COc1ccc2ccc(S(=O)(=O)N(Cc3ccsc3)[C@H]3CCN(Cc4cccc(C(=N)N)c4)C3=O)cc2c1 |
| > 2900 | 100 | 2500 |  |  |  |  |  | COc1cccc(-c2ccc(S(=O)(=O)N[C@H]3CCN(Cc4cccc(C(=N)N)c4)C3=O)cc2)c1 |
| 1390 | 21 | 1080 |  |  |  |  |  | COc1ccc2ccc(S(=O)(=O)N(Cc3cc[nH]n3)[C@H]3CCN(Cc4cccc(C(=N)N)c4)C3=O)cc2c1 |
| > 2900 | 120 | > 4000 |  |  |  |  |  | Cc1cccc(-c2ccc(S(=O)(=O)N[C@H]3CCN(Cc4cccc(C(=N)N)c4)C3=O)cc2)c1 |
| > 2900 | 9800 | > 4000 |  |  |  |  |  | N=C(N)c1cccc(CN2C[C@@H](NS(=O)(=O)c3ccc4ccccc4c3)CC2=O)c1 |
| > 2900 | 180 | > 4000 |  |  |  |  |  | COc1ccc2ccc(S(=O)(=O)N[C@H]3CCN(Cc4coc(C(=N)N)c4)C3=O)cc2c1 |
| > 2900 | 9900 | > 4000 |  |  |  |  |  | N=C(N)c1cccc(CN2C[C@H](NS(=O)(=O)c3ccc4ccccc4c3)C2=O)c1 |
| > 2900 | 7000 | > 4000 |  |  |  |  |  | N=C(N)c1cccc(CN2CCCC[C@H](NS(=O)(=O)c3ccc4ccccc4c3)C2=O)c1 |
| > 2900 | 120 | > 4000 |  |  |  |  |  | COc1ccc2ccc(S(=O)(=O)N(CC(=O)O)[C@H]3CCN(Cc4cccc(C(=N)N)c4)C3=O)cc2c1 |
| 1400 | 43 | 880 |  |  |  |  |  | CCN([C@H]1CCN(Cc2cccc(C(=N)N)c2)C1=O)S(=O)(=O)c1ccc2ccc(OC)cc2c1 |
| 2000 | 56 | 1500 |  |  |  |  |  | COc1ccc2ccc(S(=O)(=O)N(CCC(N)=O)[C@H]3CCN(Cc4cccc(C(=N)N)c4)C3=O)cc2c1 |
| > 2900 | > 10000 | > 4000 |  |  |  |  |  | N=C(N)c1cccc(CN2CC[C@H](NS(=O)(=O)c3ccc4ccccc4c3)C2)c1 |

| Ki (Serine protease 1) [nM] | Ki (Coagulation factor X) [nM] | Ki (Prothrombin [1]) [nM] | Ki [2] [nM] | Ki [3] [nM] | Ki (Plasminogen) [nM] | Ki (Prothrombin [4]) [nM] | Ki [5] [nM] | Compound |
| --- | --- | --- | --- | --- | --- | --- | --- | --- |
| > 2900 | 1100 | > 4000 |  |  |  |  |  | N=C(N)c1cccc(CN2CC[C@H](NS(=O)(=O)c3ccc(Cc4ccccc4)cc3)C2=O)c1 |
|  |  |  | > 10000 | 1200 | 4700 |  |  | COc1ccc2ccc(S(=O)(=O)N[C@H]3CCN(Cc4cccc(C(=N)N)c4)C3=O)cc2c1 |
| > 2900 | 750 | > 4000 |  |  |  |  |  | N=C(N)c1cccc(CN2CC[C@H](NS(=O)(=O)c3cccc4ccccc34)C2=O)c1 |
| > 2900 | 70 | 1500 |  |  |  |  |  | N=C(N)c1cccc(CN2CC[C@H](NS(=O)(=O)c3ccc4cc(Cl)ccc4c3)C2=O)c1 |
| 1500 | 250 | > 4000 |  |  |  |  |  | CNc1ccc2ccc(S(=O)(=O)N[C@H]3CCN(Cc4cccc(C(=N)N)c4)C3=O)cc2c1 |
| 940 | 83 | 2400 |  |  |  |  |  | COc1ccc2ccc(S(=O)(=O)N[C@H]3CCN(Cc4cc(C(=N)N)cs4)C3=O)cc2c1 |
| 530 |  |  | 8600 | 2400 | 4400 | 1000 |  | COc1ccc2ccc(S(=O)(=O)N(C)[C@H]3CCN(Cc4csc(C(=N)N)c4)C3=O)cc2c1 |
| 2000 | 78 | 1200 |  |  |  |  |  | N=C(N)c1cccc(CN2CC[C@H](NS(=O)(=O)c3ccc4ccc(Cl)cc4c3)C2=O)c1 |
| > 2900 | 190 | > 4000 |  |  |  |  |  | COc1ccccc1-c1ccc(S(=O)(=O)N[C@H]2CCN(Cc3cccc(C(=N)N)c3)C2=O)cc1 |
| 1100 | 100 | 1340 |  |  |  |  |  | Cc1ccc2ccc(S(=O)(=O)N[C@H]3CCN(Cc4cccc(C(=N)N)c4)C3=O)cc2c1 |
| 2840 | 110 | 2040 |  |  |  |  |  | COc1ccc2ccc(S(=O)(=O)N[C@H]3CCN(Cc4ccnc(C(=N)N)c4)C3=O)cc2c1 |
| 2300 | 970 | > 4000 |  |  |  |  |  | COc1ccc2ccc(S(=O)(=O)N[C@H]3CCN(Cc4ccc(C(=N)N)cc4)C3=O)cc2c1 |
| > 2900 | 440 | > 4000 |  |  |  |  |  | N=C(N)c1cccc(CN2CC[C@H](NS(=O)(=O)c3cccc(-c4ccccc4)c3)C2=O)c1 |
| 1800 | 41 | 440 |  |  |  |  |  | COc1ccc2ccc(S(=O)(=O)N(Cc3ccccc3)[C@H]3CCN(Cc4cccc(C(=N)N)c4)C3=O)cc2c1 |
| > 2900 | 280 | 1900 |  |  |  |  |  | CCOc1ccc2ccc(S(=O)(=O)N[C@H]3CCN(Cc4cccc(C(=N)N)c4)C3=O)cc2c1 |
| 1000 | 25 | 1440 |  |  |  |  |  | COc1ccc2ccc(S(=O)(=O)N(CC(N)=O)[C@H]3CCN(Cc4cccc(C(=N)N)c4)C3=O)cc2c1 |
| > 2900 | 1000 | 900 |  |  |  |  |  | COc1ccc2cc(S(=O)(=O)N[C@H]3CCN(Cc4cccc(C(=N)N)c4)C3=O)ccc2c1 |
|  | 220 |  |  |  |  |  |  | COc1ccc2ccc(S(=O)(=O)N[C@H]3CCN(Cc4ccc(C(=N)N)s4)C3=O)cc2c1 |
| > 2900 | 570 | > 4000 |  |  |  |  |  | COc1ccc2ccc(S(=O)(=O)N[C@H]3CCN(Cc4ccc(C(=N)N)o4)C3=O)cc2c1 |
| 1300 | 120 | 2600 |  |  |  |  |  | N=C(N)c1cccc(CN2CC[C@H](NS(=O)(=O)c3ccc4ccc(N)cc4c3)C2=O)c1 |
| 2900 |  | > 4000 | > 10000 |  | 4700 |  | 7000 | N=C(N)c1cccc(CN2CC[C@H](NS(=O)(=O)c3ccc4ccccc4c3)C2=O)c1 |
